The target of the first experiment is T1, Proteasome subunit beta type-9 (Homo sapiens, UniProt P28065).
T1 sequence (P28065 whole entry): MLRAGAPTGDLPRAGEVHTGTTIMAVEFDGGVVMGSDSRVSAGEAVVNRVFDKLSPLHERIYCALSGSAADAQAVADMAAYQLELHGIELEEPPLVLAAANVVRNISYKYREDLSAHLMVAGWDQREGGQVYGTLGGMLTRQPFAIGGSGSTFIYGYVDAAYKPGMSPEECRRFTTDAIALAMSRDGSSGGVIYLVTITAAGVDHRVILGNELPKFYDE
Briefly: Inhibition of 20S immunoproteasome beta 1 in human RPMI8226 cell lysates after 1 hr by coomassie brilliant blue staining-based fluorescence assay. The class given is subcellular, Lysate. A digest of the protocol:
(§1)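 Living RPMI-8226 cells were grown in RPMI-1640 with 10% FCS. Cells at (5–8)×10⁵ cells/mL were exposed to inhibitor for 1 h at 37 °C, washed in PBS and lysed on ice for 1 h in digitonin/ATP buffer. Residual activity was read by cocktail-ABP labeling, SDS-PAGE and fluorescence densitometry relative to mock, with Coomassie staining correcting for loading. IC50 came from three independent experiments.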
As to `CC(C)C[C@H](NC(=O)[C@H](Cc1ccccc1)N=[N+]=[N-])C(=O)N[C@H](C(=O)N[C@H](/C=C/S(C)(=O)=O)Cc1ccc(CN)cc1)[C@@H](C)O`, the IC50 is more than 10 µM.

In another experiment the target is T1, Proteasome subunit beta type-9. Briefly: Inhibition of 20S immunoproteasome beta 1 in human Raji cell lysates after 1 hr by competitive ABPP assay. It is filed as subcellular, Lysate. In outline: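 Raji cells were sonicated in 3 volumes of Tris pH 7.5 lysis buffer containing DTT, MgCl₂, sucrose, 2 mM ATP and 0.05% digitonin. Lysate (5 μg protein, in buffer with 2 mM ATP and glycerol) was preincubated with inhibitor for 1 h at 37 °C, then with a cocktail of three fluorescent ABPs for 1 h. […] In-gel fluorescence densitometry was normalized to mock. IC50 came from the mean of three experiments.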
With `COc1ccc(C[C@H](NC(=O)[C@H](C)NC(=O)CN2CCOCC2)C(=O)N[C@@H](C[C@H]2CCC[C@@H]3CCCC[C@@H]32)C(=O)[C@@]2(C)CO2)cc1`, the IC50 was more than 100 µM.

Consider `COc1ccc(C[C@H](NC(=O)[C@H](C)NC(=O)CN2CCOCC2)C(=O)N[C@@H](C[C@@H]2CCCC3CCCCC32)C(=O)[C@@]2(C)CO2)cc1` (stereo partly drawn), for which the IC50 is more than 100 µM.

Take `CC(C)C[C@H](NC(=O)[C@H](Cc1ccccc1)N=[N+]=[N-])C(=O)N[C@H](C(=O)N[C@H](/C=C/S(C)(=O)=O)Cc1ccc(CN)cc1)[C@@H](C)O`: the IC50 is more than 100 µM.

The target in a further experiment is T2, Proteasome subunit beta type-10 (Homo sapiens, UniProt P40306).
T2 sequence (P40306 whole entry): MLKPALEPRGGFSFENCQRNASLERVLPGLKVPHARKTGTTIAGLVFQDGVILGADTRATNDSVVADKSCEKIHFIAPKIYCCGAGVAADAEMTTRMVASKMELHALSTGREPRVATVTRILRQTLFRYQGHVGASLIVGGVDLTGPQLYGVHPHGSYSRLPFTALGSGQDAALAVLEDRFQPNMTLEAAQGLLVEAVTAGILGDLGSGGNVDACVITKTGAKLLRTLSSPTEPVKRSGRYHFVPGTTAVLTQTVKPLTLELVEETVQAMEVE
The experiment is described as follows: Inhibition of 20S immunoproteasome beta 2 (unknown origin) by cell based ABPP assay. A digest of the protocol: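 Living RPMI-8226 cells, (5–8) ×10^5 cells/mL, exposed to inhibitor 1 h at 37 °C, washed, lysed in digitonin buffer 1 h on ice; residual activity labelled with cocktail ABPs, SDS-PAGE in-gel fluorescence, bands divided by mock, Coomassie staining to correct loading. IC50 from mean of three independent experiments.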
`CC(C)C[C@H](NC(=O)[C@H](Cc1ccccc1)N=[N+]=[N-])C(=O)N[C@H](C(=O)N[C@H](/C=C/S(C)(=O)=O)Cc1ccc(CN)cc1)[C@@H](C)O` had an IC50 of 0.33 µM.

The next experiment addresses T3, Proteasome Macropain subunit MB1 (Homo sapiens, UniProt P28074).
T3 sequence (P28074 whole entry): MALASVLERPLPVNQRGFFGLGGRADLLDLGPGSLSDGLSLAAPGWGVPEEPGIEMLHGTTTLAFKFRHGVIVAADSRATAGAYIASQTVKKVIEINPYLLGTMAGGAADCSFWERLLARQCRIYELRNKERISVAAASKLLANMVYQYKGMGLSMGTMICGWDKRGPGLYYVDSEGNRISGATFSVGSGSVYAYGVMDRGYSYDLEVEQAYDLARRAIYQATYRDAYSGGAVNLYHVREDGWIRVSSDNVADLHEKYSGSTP
Briefly: Inhibition of 20S constitutive proteasome beta 5 chymotrypsin-like activity in human RPMI8226 cell lysates after 1 hr by coomassie brilliant blue staining-based fluorescence assay. The class given is subcellular, Lysate. A digest of the protocol:
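Cells at (5–8)×10⁵ cells/mL were exposed to inhibitor for 1 h at 37 °C, washed in PBS and lysed on ice for 1 h in digitonin/ATP buffer. Residual activity was read by cocktail-ABP labeling, SDS-PAGE and fluorescence densitometry relative to mock, with Coomassie staining correcting for loading. IC50 came from three independent experiments.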
In turn, `CC(C)C[C@H](NC(=O)[C@H](Cc1ccccc1)N=[N+]=[N-])C(=O)N[C@H](C(=O)N[C@H](/C=C/S(C)(=O)=O)Cc1ccc(CN)cc1)[C@@H](C)O` had an IC50 of more than 10 µM.

The target in another experiment is T4, Proteasome subunit beta type-8 (Homo sapiens, UniProt P28062).
T4 sequence (P28062 whole entry): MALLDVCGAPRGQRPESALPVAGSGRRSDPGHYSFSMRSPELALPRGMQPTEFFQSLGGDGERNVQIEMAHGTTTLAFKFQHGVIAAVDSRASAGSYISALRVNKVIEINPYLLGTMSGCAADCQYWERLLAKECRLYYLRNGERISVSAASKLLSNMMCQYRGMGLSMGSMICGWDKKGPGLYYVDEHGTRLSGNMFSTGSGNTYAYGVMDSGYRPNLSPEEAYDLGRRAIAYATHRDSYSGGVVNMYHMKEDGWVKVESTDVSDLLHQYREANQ
The experiment is described as follows: Inhibition of 20S immunoproteasome beta 5 in human Raji cell lysates after 1 hr by competitive ABPP assay. It is filed as subcellular, Lysate.
For `COc1ccc(C[C@H](NC(=O)[C@H](C)NC(=O)CN2CCOCC2)C(=O)N[C@@H](C[C@H]2CCC[C@@H]3CCCC[C@@H]32)C(=O)[C@@]2(C)CO2)cc1`, the IC50 is more than 100 µM.

`COc1ccc(C[C@H](NC(=O)[C@H](C)NC(=O)CN2CCOCC2)C(=O)N[C@@H](C[C@@H]2CCCC3CCCCC32)C(=O)[C@@]2(C)CO2)cc1` (stereo partly drawn): the IC50 was more than 100 µM.

`CC(C)C[C@H](NC(=O)[C@H](Cc1ccccc1)N=[N+]=[N-])C(=O)N[C@H](C(=O)N[C@H](/C=C/S(C)(=O)=O)Cc1ccc(CN)cc1)[C@@H](C)O`: the IC50 came to 2.1 µM.

In the next experiment the target is T5, Proteasome subunit beta type-6 (Homo sapiens, UniProt P28072).
T5 sequence (P28072 whole entry): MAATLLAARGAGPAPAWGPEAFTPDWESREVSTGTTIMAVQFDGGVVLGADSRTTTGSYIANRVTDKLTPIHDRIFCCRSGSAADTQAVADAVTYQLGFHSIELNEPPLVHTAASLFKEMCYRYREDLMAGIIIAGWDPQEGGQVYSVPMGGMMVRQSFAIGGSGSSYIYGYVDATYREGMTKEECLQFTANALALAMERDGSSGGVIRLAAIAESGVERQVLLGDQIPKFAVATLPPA
Briefly: Inhibition of 20S constitutive proteasome beta 1 caspase-like activity in human Raji cell lysates after 1 hr by competitive ABPP assay. The class given is subcellular, Lysate. In outline: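 Raji cells were sonicated in 3 volumes of Tris pH 7.5 lysis buffer containing DTT, MgCl₂, sucrose, 2 mM ATP and 0.05% digitonin. Lysate (5 μg protein, in buffer with 2 mM ATP and glycerol) was preincubated with inhibitor for 1 h at 37 °C, then with a cocktail of three fluorescent ABPs for 1 h. In-gel fluorescence densitometry was normalized to mock. IC50 came from the mean of three experiments.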
For the molecule `COc1ccc(C[C@H](NC(=O)[C@H](C)NC(=O)CN2CCOCC2)C(=O)N[C@@H](C[C@H]2CCC[C@@H]3CCCC[C@@H]32)C(=O)[C@@]2(C)CO2)cc1`, the IC50 was more than 100 µM.

With `COc1ccc(C[C@H](NC(=O)[C@H](C)NC(=O)CN2CCOCC2)C(=O)N[C@@H](C[C@@H]2CCCC3CCCCC32)C(=O)[C@@]2(C)CO2)cc1` (stereo partly drawn), the IC50 is more than 100 µM.

Consider `CC(C)C[C@H](NC(=O)[C@H](Cc1ccccc1)N=[N+]=[N-])C(=O)N[C@H](C(=O)N[C@H](/C=C/S(C)(=O)=O)Cc1ccc(CN)cc1)[C@@H](C)O`, for which the IC50 was more than 100 µM.

The target of a further experiment is T2, Proteasome subunit beta type-10. Briefly: Inhibition of 20S immunoproteasome beta 2 in human RPMI8226 cell lysates after 1 hr by coomassie brilliant blue staining-based fluorescence assay. It is filed as subcellular, Lysate.
`CC(C)C[C@H](NC(=O)[C@H](Cc1ccccc1)N=[N+]=[N-])C(=O)N[C@H](C(=O)N[C@H](/C=C/S(C)(=O)=O)Cc1ccc(CN)cc1)[C@@H](C)O`: the IC50 was more than 10 µM.

For another experiment, the target named is T3, Proteasome Macropain subunit MB1. Briefly: Inhibition of 20S constitutive proteasome beta 5 chymotrypsin-like activity in human Raji cell lysates after 1 hr by competitive ABPP assay. It is filed as subcellular, Lysate.
Turning to `COc1ccc(C[C@H](NC(=O)[C@H](C)NC(=O)CN2CCOCC2)C(=O)N[C@@H](C[C@H]2CCC[C@@H]3CCCC[C@@H]32)C(=O)[C@@]2(C)CO2)cc1`, the IC50 was more than 100 µM.

The molecule `COc1ccc(C[C@H](NC(=O)[C@H](C)NC(=O)CN2CCOCC2)C(=O)N[C@@H](C[C@@H]2CCCC3CCCCC32)C(=O)[C@@]2(C)CO2)cc1` (stereo partly drawn) yielded an IC50 of more than 100 µM.

Molecule `CC(C)C[C@H](NC(=O)[C@H](Cc1ccccc1)N=[N+]=[N-])C(=O)N[C@H](C(=O)N[C@H](/C=C/S(C)(=O)=O)Cc1ccc(CN)cc1)[C@@H](C)O` came in with an IC50 of 0.75 µM.

Another experiment addresses T2, Proteasome subunit beta type-10. The experiment is described as follows: Inhibition of 20S immunoproteasome beta 2 in human Raji cell lysates after 1 hr by competitive ABPP assay. It is filed as subcellular, Lysate.
In the case of `CC(C)C[C@H](NC(=O)[C@H](Cc1ccccc1)N=[N+]=[N-])C(=O)N[C@H](C(=O)N[C@H](/C=C/S(C)(=O)=O)Cc1ccc(CN)cc1)[C@@H](C)O`, the IC50 was found to be 0.11 µM.

The target in a further experiment is T4, Proteasome subunit beta type-8. Briefly: Inhibition of 20S immunoproteasome beta 5 in human RPMI8226 cell lysates after 1 hr by coomassie brilliant blue staining-based fluorescence assay. The class given is subcellular, Lysate. A digest of the protocol: as §1
The molecule `CC(C)C[C@H](NC(=O)[C@H](Cc1ccccc1)N=[N+]=[N-])C(=O)N[C@H](C(=O)N[C@H](/C=C/S(C)(=O)=O)Cc1ccc(CN)cc1)[C@@H](C)O` gave an IC50 of more than 10 µM.

As usually defined, the IC50 is the concentration that inhibits the measured activity by half.

Source of the values: ChEMBL document CHEMBL4368918, “Structure-Based Design of Inhibitors Selective for Human Proteasome β2c or β2i Subunits” (J Med Chem, 2019).
